Hit rate of the full screen: of about 190,000 compounds, about 1,800 (0.95%) were called active. Only a selection was taken, and actives are over-represented in it overall. Unmarked numbers belong to inactive results.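 Rule for the calls: active = activation above the screen-wide mean of compound activation plus 3 SD (cut at about 130% in these data); inactive = the rest.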

Experimental findings from PubChem BioAssay AID871 (The Scripps Research Institute Molecular Screening Center, 2007) are described below.

The test in a line: IL-6 driven STAT3 reporter potentiators, primary screen, U3A cells, luciferase, luminescence, MLSCN library (AID 871).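 Note: 0% = background luminescence of wells with medium and substrate only.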 Particulars: IL-6 STAT3-luciferase reporter, at 5.6 µM, active compounds read high, 100% = signal with IL-6 EC80 alone. An outline of the steps:
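Assay system – human STAT1-deficient U3A cells with stable STAT3-luciferase reporter · Also added – IL-6 (33 ng/mL) · Schedule – compound 1 h, then IL-6 6 h at 37 °C · Technique – reporter luminescence signal · Evaluation – % activation versus median of IL-6-stimulated wells · Benchmarks – IL-6-only wells as 100% reference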
In the case of `CCOc1cc(NC(=S)NCCCN(C)C)c(OCC)cc1NC(=O)C1CC1`, the activation (% of control) was 99.1%.

For `Cc1ccc(C(C)(C)C)c(OCCCCN2CCCC2)c1`, the activation (% of control) was 95.5%. The same measure for `O=C(CCn1c(=S)[nH]c2ccccc2c1=O)NCCCN1CCCC1=O`: 98.6%; for `COc1ncnc2sc3c(c12)CCCC3`: 104%; for `CCC1C(=O)c2ccccc2N(C)C1=O` (stereo not drawn): 110%. The same measure for `C=CCn1c(-c2ccc3[nH]c(C)c(C)c3c2)n[nH]c1=S`: 80.2%. With `Cc1c(C(=O)Nc2cccc(Cl)c2)cn2c(nc3ccccc32)c1C#N`, the activation (% of control) is 94.7%. The same measure for `COC(=O)c1[nH]c2ccc(Br)cc2c1NC(=O)Oc1ccccc1`: 102%; for `COc1cc(OC)cc(C(=O)N[C@H](C(=O)Nc2nc3ccccc3[nH]2)C(C)C)c1`: 148% (active). For the compound `CCOc1ccc(NS(=O)(=O)c2cc(C)c(C)cc2C)cc1`, the activation (% of control) is 102%. The same measure for `COc1ccc(C2c3[nH]c4ccccc4c3CCN2CCCn2cccn2)cc1C` (stereo not drawn): 148% (active); for `COc1ccc(NS(=O)(=O)c2ccc(O)c(C(=O)OCC(=O)NC3CCCCC3)c2)cc1`: 102%. As for `O=C(Cc1ccccc1Cl)N1CCN(c2ccccn2)CC1`, the activation (% of control) is 100%. The same measure for `CN(C)C(=O)c1ccc2c(c1)C1C3CCC(C3)C1C(c1ccccc1)N2` (stereo not drawn): 91.5%; for `O=C(Cn1nnc2ccccc2c1=O)NCc1ccc(Cl)cc1`: 101%; for `CCCc1nnc(SCC(=O)N2C(C)CCCC2C)n1CC` (stereo not drawn): 105%. For the compound `CCCCCCCCc1c(O)nc(-n2[nH]c(C)c(CCO)c2=O)[nH]c1=O`, the activation (% of control) is 102%.

Take `CCCN(CCC)c1c([N+](=O)[O-])c(=O)oc2ccccc12`: the activation (% of control) was 96.6%. On to `O=C(O)CSCc1nc2ccccc2s1`, for which the activation (% of control) is 144% (active). The same measure for `CCN(CC)P(=O)(Nc1ccc(SC(F)F)cc1)c1ccc(N(C)C)cc1NC(=O)c1ccco1` (stereo not drawn): 131%; for `O=C(NCc1cccs1)C1CCN(S(=O)(=O)c2ccc(Cl)cc2)CC1`: 104%; for `COc1ccc(C(=O)NC(Cc2ccc(OC(=O)c3ccc(OC)cc3)cc2)C(=O)O)cc1` (stereo not drawn): 100%. The same measure for `CCOc1ccc(C2c3[nH]c4ccccc4c3CCN2Cc2cn(CC)nc2C)cc1` (stereo not drawn): 140% (active). The same measure for `CC(=O)NCCC(=O)Nc1cc(S(=O)(=O)N2CCOCC2)ccc1N1CCOCC1`: 105%; for `Cc1cccc2c(=O)n3c(nc12)CCCCC3`: 102%; for `COc1ccc(Cc2nnc(NC(=O)c3cc(OC)c(OC)c(OC)c3)s2)cc1OC`: 91.5%.

For `CCC(C)NC(=O)c1nn(C)c(=O)c2ccccc12` (stereo not drawn), the activation (% of control) was 100%.

Regarding `COc1ccccc1N1CCN(C(=O)c2ccc(Cl)c(S(=O)(=O)N3CCCC3)c2)CC1`, the activation (% of control) was 97%. With `Cc1ccc(OCc2nnc(SC3CCc4ccccc4C3=O)n2C)cc1` (stereo not drawn), the activation (% of control) is 144% (active). The same measure for `Cc1cc(NC(=O)CSc2nc3cc(Cl)ccc3c(=O)n2Cc2ccco2)no1`: 103%. For the compound `Cc1cc(C)c(C#N)c(SCC(=O)Nc2ccccc2)n1`, the activation (% of control) was 85.2%. The same measure for `O=C(CNC1CCCCC1)NCC1(c2ccccc2)CCCC1`: 112%; for `CN(C)S(=O)(=O)c1cc(NC(=O)CN2C(=O)NC3(CCCc4ccccc43)C2=O)ccc1Cl` (stereo not drawn): 105%; for `COCCn1c(C)cc(C2=NNC(=Nc3ccc(F)cc3)SC2)c1C`: 133% (active). The same measure for `c1ccc(-c2cn3cccnc3n2)cc1`: 91.9%.

On to `COc1ccc(C(=O)Nc2ccccc2C(=O)N/N=C/c2ccccc2OC)cc1`, for which the activation (% of control) was 105%.

Turning to `O=S1(=O)CC/C(=N\Nc2ccc(F)cc2)c2ccsc21`, the activation (% of control) was 80.3%. The same measure for `CC(=O)c1ccc(NC(=O)C(C)N(C)CC(=O)Nc2ccccc2Cl)cc1` (stereo not drawn): 96.3%; for `COc1ccc(C)cc1NC(=O)c1[nH]c(C)c(C(C)=O)c1C`: 147% (active). Take `COc1cccc(C(=O)Oc2cc(C)[nH]c(=O)c2[N+](=O)[O-])c1`: the activation (% of control) is 101%. As for `Oc1oc(-c2ccccc2Br)nc1/C=N/c1ccccn1`, the activation (% of control) is 107%. Take `COCCCNC(=O)C1CCC(CNS(=O)(=O)c2ccc(OC)cc2)CC1` (stereo not drawn): the activation (% of control) was 99.2%. The same measure for `COc1cc(C(=O)Nc2nccs2)cc(OC)c1OC`: 81%; for `O=c1[nH]c(CSc2ncc(-c3ccc(F)cc3)n2Cc2ccco2)nc2ccccc12`: 152% (active).

Consider `O=C(CC1SCCNC1=O)Nc1ccc(Cl)cc1` (stereo not drawn), for which the activation (% of control) was 105%.

Regarding `Cc1ccc2c(c1)c1ncnc(N3CCc4ccccc4C3)c1n2C`, the activation (% of control) was 133% (active).

On to `CCN=c1sc(C(=O)Nc2ccccc2)c(C)n1CC`, for which the activation (% of control) is 84.4%. The same measure for `CCCCn1c(=O)c(CCC(=O)OCC(=O)Nc2ccc(C)c(Cl)c2)nc2ccccc21`: 100%; for `O=C1NC2(CCCCCC2)C(=O)N1CCS(=O)(=O)Oc1ccccc1`: 104%. The same measure for `Cc1cccc(C2c3[nH]c4ccccc4c3CCN2C(=O)c2cc(-c3cccn3C)n[nH]2)n1` (stereo not drawn): 134% (active); for `C=C(C)Cn1c(SCC(=O)NCc2ccco2)nc2sc3c(c2c1=O)CCC3`: 104%; for `COc1ccc(-c2csc(NC(=O)COC(=O)Cc3ccc(Cl)cc3Cl)n2)cc1`: 100%. For `Cc1ccc(C(=O)Nc2cccc3ncccc23)cc1[N+](=O)[O-]`, the activation (% of control) is 94.5%.

With `COc1ccc(-n2c(=S)[nH]c3sc4c(c3c2=O)CCc2ccccc2-4)cc1`, the activation (% of control) is 112%. The same measure for `CCC(CC)NC(=O)CSc1nnc(-c2c[nH]c3ccccc23)o1`: 90.9%; for `CCOC(=O)c1ccccc1NC(=S)N1CCC(C(N)=O)CC1`: 98.2%. The same measure for `COc1ccc(CCNC(=O)COC(=O)Cc2cc(OC)c(OC)c(OC)c2)cc1`: 111%; for `CN1CCN(c2ccc([N+](=O)[O-])c(Sc3nc4ccccc4[nH]3)c2)CC1`: 137% (active); for `Cc1cc(C(=O)NNC(=S)Nc2ccccc2C)cs1`: 100%. The same measure for `Cn1c(=NC(=O)c2cnccn2)sc2ccccc21`: 83.8%; for `CCOC(=O)C1CCN(c2ncnc3c2oc2ccc(Br)cc23)CC1`: 141% (active); for `CC(C)(C)C(=O)CN1C2=NCCN2c2ccccc21`: 96.1%. Regarding `O=C(CN1C(=O)CC(c2ccccc2)S(=O)(=O)c2ccccc21)NC1CCCC1` (stereo not drawn), the activation (% of control) is 101%. The same measure for `CCCS(=O)(=O)Nc1c(C(=O)O)[nH]c2ccccc12`: 184% (active); for `CC(=O)Nc1ccc(NC(=O)COc2ncnc3ccccc23)cc1`: 95.9%; for `O=C(c1cn2ccccc2n1)N1CCc2c([nH]c3ccccc23)C1c1ccccn1` (stereo not drawn): 105%. The same measure for `CC(=O)n1c(C=Nc2ccccc2)c(O)c2ccccc21`: 134% (active); for `C/C(=N\NC(=O)CNc1cccc2ccccc12)c1ccc(Br)s1`: 137% (active); for `CN1CCN(CCCCOc2ccccc2-c2ccccc2)CC1`: 96.6%. The same measure for `N#Cc1ncc(C(F)(F)F)cc1Oc1cccnc1`: 107%; for `Cc1ccc(S(=O)(=O)C(C#N)c2nc3ccccc3nc2N2CCCC2)cc1C` (stereo not drawn): 92.7%.

On to `CC(=O)N1N=C(c2ccccc2)OC1c1cccnc1` (stereo not drawn), for which the activation (% of control) is 103%.

For `NS(=O)(=O)c1cccc(NC(=O)CN2CCCc3ccccc32)c1`, the activation (% of control) is 106%.

Consider `Cc1cc2oc(C(=O)Nc3c(C)n(C)n(-c4ccccc4)c3=O)c(C)c2cc1Cl`, for which the activation (% of control) is 96.5%. The same measure for `Cc1nc(NC(=O)c2cccc(Cl)c2)sc1-c1csc(Nc2cccc(Cl)c2)n1`: 117%.

Consider `COc1ccc(-c2c3c(=O)n(C)c(=O)n(C)c3cn2NC(C)=O)cc1`, for which the activation (% of control) is 109%. The same measure for `O=C(O)CS/C(=C\c1ccc(F)cc1)c1nc2ccccc2s1`: 136% (active); for `CCn1c(NC(=O)c2nn(C)cc2Br)nc2ccccc21`: 96.8%; for `CC(=O)Nc1ccc(S(=O)(=O)N2CCN(c3ccc([N+](=O)[O-])c(NCCN4CCOCC4)c3)CC2)cc1`: 104%. The same measure for `Cc1ccc(-n2c(SCC(=O)N/N=C/C=C/c3ccccc3[N+](=O)[O-])nc3ccccc3c2=O)cc1`: 97.7%; for `COc1cccc(NC(=S)NCc2ccccn2)c1`: 106%; for `Cc1cccnc1NC(=O)CSc1nnc(COc2ccc(C(C)C)cc2)n1C`: 98.9%. Take `C/C(=N\c1nc2ccccc2n1C)c1cc(Cl)ccc1O`: the activation (% of control) was 137% (active).

For `Cc1ccccc1OCCOc1ccc([N+](=O)[O-])cc1/C=N/n1cnnc1`, the activation (% of control) is 111%. The same measure for `CC(=O)Nc1ccc(Nc2c3ccccc3nc3ccccc23)cc1`: 218% (active); for `CCOP(=O)(OCC)C(Nc1cccc(C)c1)c1ccc(F)cc1` (stereo not drawn): 95.7%. For `CN(C)S(=O)(=O)c1cccc(NC(=S)NCc2ccc3c(c2)OCO3)c1`, the activation (% of control) was 95.2%. The same measure for `O=C(Nc1nnc(C2CC2)s1)C1=NN(C2CCS(=O)(=O)C2)C(=O)CC1` (stereo not drawn): 103%. `COc1ccc(/C=N/Nc2ncnc3sc4c(c23)CCCC4)cc1O`: the activation (% of control) is 147% (active). The same measure for `C#CCSc1nnc(-c2sc3ccccc3c2Cl)o1`: 125%; for `CCn1c(Cc2ccccc2)nnc1SCc1nc2ccccc2c(=O)[nH]1`: 107%. The same measure for `Cc1nc(C)c(C(=O)Nc2ccc(C)c(F)c2)o1`: 92.3%; for `CC1CCc2sc(C(=O)N/N=C/C3CCCCC3)cc2C1` (stereo not drawn): 103%.
